Experimental data reported in ChEMBL document CHEMBL1137637, “Quinuclidine derivatives as potential antiparasitics” (Antimicrob Agents Chemother, 2007).
Values after ≈ are worked out from the molar mass of the structure shown.

Key:
L6 = assay: Cytotoxicity against rat L6 cells after 72 hrs by resazurin assay; format: cell-based; conditions: L6, 72 h
Summary of the method: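 L-6 cells seeded at 4 × 10⁴ cells/ml in RPMI 1640 with 10% FBS and 2 mM L-glutamine. After 24 h, medium replaced with serial drug dilution and incubated for 72 h at 37°C in 5% CO2. Resazurin added for 2–4 h, fluorescence read at ex 536/em 588 nm. IC50 from sigmoidal curve. Duplicate, with an independent repeat for actives.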

[1] = molecular target: T1, Farnesyltransferase, putative (Leishmania major, UniProt Q4Q5W4); assay: Inhibition of Leishmania major recombinant squalene synthase expressed in Escherichia coli by liquid scintillation counter
T1 sequence (Q4Q5W4 whole entry): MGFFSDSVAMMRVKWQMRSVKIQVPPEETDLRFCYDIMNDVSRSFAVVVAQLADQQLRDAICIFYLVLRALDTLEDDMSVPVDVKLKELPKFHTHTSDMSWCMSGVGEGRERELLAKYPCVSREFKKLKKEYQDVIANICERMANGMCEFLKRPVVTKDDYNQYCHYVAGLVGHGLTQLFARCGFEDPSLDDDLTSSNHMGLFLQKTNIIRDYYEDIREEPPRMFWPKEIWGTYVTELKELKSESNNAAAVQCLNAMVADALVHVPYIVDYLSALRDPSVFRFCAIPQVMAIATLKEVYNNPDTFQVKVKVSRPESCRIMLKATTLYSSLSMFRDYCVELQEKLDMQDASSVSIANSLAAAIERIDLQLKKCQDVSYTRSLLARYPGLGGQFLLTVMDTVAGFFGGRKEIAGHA
Summary of the method: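 Soluble E. coli extract expressing L. major SQS truncated by 16 N-terminal and 40 C-terminal residues. Buffer: 50 mM phosphate pH 7.4, 20 mM MgCl2, 5 mM CHAPS, 1% Tween 80, 10 mM DTT, BSA, 0.25 mM NADPH, and a glucose-6-phosphate/G6PDH regenerating system. Substrate 0.5 μM radiolabelled farnesyl pyrophosphate. Squalene band counted by scintillation. IC50 from hyperbolic plot of five concentrations in duplicate, usually run twice.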

Trypanosoma cruzi = assay: Antitrypanosomal activity against trypomastigotes of Trypanosoma cruzi Tulahuen C2C4 containing lacZ gene in rat L6 cells after 4 days by chlorophenol red-beta-D-galactopyranoside/Nonidet assay; format: functional, organism-based; conditions: Tulahuen C2C4, L6, 96 h
Summary of the method: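 L-6 rat myoblasts seeded at 2,000 cells/well in RPMI 1640 with 10% FBS and 2 mM L-glutamine. After 24 h, 5,000 T. cruzi Tulahuen C2C4 lacZ trypomastigotes added with serial drug dilution. Incubated at 37°C in 5% CO2 for 4 days. CPRG/Nonidet substrate added and colour read at 540 nm after 2–4 h. IC50 from sigmoidal curve. Duplicate determinations.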

Leishmania amazonensis [2] = assay: Antileishmanial activity against Leishmania mexicana amazonensis promastigotes by trypan blue exclusion method; format: functional, organism-based
Summary of the method: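 L. mexicana amazonensis promastigotes cultured in liver infusion-tryptose medium with lactalbumin and 10% FCS at 26°C, unagitated. Cultures started at 2 × 10⁶ cells/ml and drug added at 0.5–1 × 10⁷ cells/ml. Density counted by electronic particle counter and hemocytometer. Viability by trypan blue exclusion. Triplicate growth experiments.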

Plasmodium falciparum = assay: Antiplasmodial activity after 48 hrs against chloroquine and pyrimethamine-resistant Plasmodium falciparum K1 in human erythrocytes by [3H]hypoxanthine uptake; format: functional, organism-based
Summary of the method: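 P. falciparum K1 in human red cells in RPMI 1640 with 5% Albumax, exposed to serial drug dilutions. Incubated 48 h at 37°C under reduced oxygen, then 0.5 μCi [³H]hypoxanthine per well for 24 h more. Cells harvested onto glass-fibre filters and counted by scintillation. Result expressed as % of untreated control, with IC50 from sigmoidal curve. Duplicate, plus an independent repeat for actives.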

Leishmania amazonensis [3] = assay: Inhibition of sterol biosynthesis in Leishmania mexicana amazonensis promastigotes assessed as reduction in exogenous cholesterol level at 10 uM after 96 hrs by gas-liquid chromatography; format: functional; design: scale not given: the % may be the effect or the level left
Summary of the method: (§1)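 L. mexicana promastigotes exposed to compound for 96 h. Total lipids extracted and neutral sterols separated from polar lipids by silicic acid column chromatography. Sterols analysed by TLC and by quantitative capillary gas-liquid chromatography with mass spectrometry. Composition expressed as mass % of free sterols, compared with untreated control.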

[4] = test system: Trypanosoma brucei rhodesiense; assay: Trypanocidal activity against Trypanosoma brucei rhodesiense STIB 900 bloodstream form after 72 hrs by resazurin assay; format: functional, organism-based; conditions: STIB 900, 72 h
Summary of the method: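 T. b. rhodesiense STIB 900 bloodstream forms in MEM with 2-mercaptoethanol and 15% heat-inactivated horse serum, with serial drug dilutions. Incubated 72 h at 37°C in 5% CO2. Resazurin added for 2–4 h more, fluorescence read at ex 536/em 588 nm. IC50 from sigmoidal curve. Duplicate, with an independent repeat for actives.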

Leishmania amazonensis [5] = assay: Inhibition of sterol biosynthesis in Leishmania mexicana amazonensis promastigotes assessed as reduction in endogenous cholesta-7,24-dien-3beta-ol level at 3 uM after 96 hrs by gas-liquid chromatography; format: functional; design: scale not given: the % may be the effect or the level left; summary of the method: as §1
Leishmania amazonensis [6] = assay: Inhibition of sterol biosynthesis in Leishmania mexicana amazonensis promastigotes assessed as reduction in exogenous cholesterol level at 3 uM after 96 hrs by gas-liquid chromatography; format: functional; design: scale not given: the % may be the effect or the level left; summary of the method: as §1
Leishmania amazonensis [7] = assay: Inhibition of sterol biosynthesis in Leishmania mexicana amazonensis promastigotes assessed as reduction in endogenous episterol level at 3 uM after 96 hrs by gas-liquid chromatography; format: functional; design: scale not given: the % may be the effect or the level left; summary of the method: as §1
Leishmania donovani = assay: Antileishmanial activity against Leishmania donovani MHOM/ET/67/L82 axenic amastigotes after 72 hrs by resazurin assay; format: functional, organism-based; conditions: MHOM/ET/67/L82, 72 h
Summary of the method: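 L. donovani MHOM/ET/67/L82 amastigotes grown axenically at 37°C in synthetic minimal medium at pH 5.4 with 10% heat-inactivated FBS under 5% CO2. 1 × 10⁵ amastigotes per well with seven threefold dilutions, 30 to 0.041 μg/ml. After 72 h, resazurin added for 2–4 h more. Fluorescence read at ex 536/em 588 nm. IC50 taken from sigmoidal curve. Run in duplicate, with an independent repeat for actives.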

Leishmania amazonensis [8] = assay: Inhibition of sterol biosynthesis in Leishmania mexicana amazonensis promastigotes assessed as reduction in endogenous 5-dehydro episterol level at 10 uM after 96 hrs by gas-liquid chromatography; format: functional; design: scale not given: the % may be the effect or the level left; summary of the method: as §1
Leishmania amazonensis [9] = assay: Inhibition of sterol biosynthesis in Leishmania mexicana amazonensis promastigotes assessed as reduction in endogenous episterol level at 10 uM after 96 hrs by gas-liquid chromatography; format: functional; design: scale not given: the % may be the effect or the level left; summary of the method: as §1
Leishmania amazonensis [10] = assay: Inhibition of sterol biosynthesis in Leishmania mexicana amazonensis promastigotes assessed as reduction in endogenous cholesta-5,7,24-trien-3beta-ol level at 10 uM after 96 hrs by gas-liquid chromatography; format: functional; design: scale not given: the % may be the effect or the level left; summary of the method: as §1
Squalene synthase = molecular target: T2, Squalene synthase (Homo sapiens, UniProt P37268); assay: Inhibition of human recombinant squalene synthase expressed in Escherichia coli BL21(DE3 pLysS) up to 1 uM by liquid scintillation counter
T2 sequence (P37268 whole entry): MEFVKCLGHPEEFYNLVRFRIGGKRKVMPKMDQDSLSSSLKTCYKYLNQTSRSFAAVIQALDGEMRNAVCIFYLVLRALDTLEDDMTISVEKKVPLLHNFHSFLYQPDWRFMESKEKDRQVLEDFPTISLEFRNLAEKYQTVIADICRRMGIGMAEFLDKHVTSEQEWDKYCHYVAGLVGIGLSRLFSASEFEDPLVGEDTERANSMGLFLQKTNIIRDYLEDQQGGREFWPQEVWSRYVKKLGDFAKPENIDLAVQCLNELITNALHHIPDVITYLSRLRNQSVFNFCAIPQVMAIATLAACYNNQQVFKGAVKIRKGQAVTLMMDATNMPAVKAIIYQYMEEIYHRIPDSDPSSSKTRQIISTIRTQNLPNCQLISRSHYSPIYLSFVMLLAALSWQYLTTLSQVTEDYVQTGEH
Summary of the method: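 Human SQS in extracts of E. coli BL21(DE3 pLysS) carrying pHSS16, assayed under the same conditions as the L. major enzyme. Buffer: phosphate pH 7.4, MgCl2, CHAPS, Tween 80, DTT, BSA, and NADPH with a regenerating system. Substrate 0.5 μM radiolabelled farnesyl pyrophosphate. Squalene band radioactivity counted by scintillation.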

Leishmania amazonensis [11] = assay: Inhibition of sterol biosynthesis in Leishmania mexicana amazonensis promastigotes assessed as reduction in endogenous cholesta-7,24-dien-3beta-ol level at 10 uM after 96 hrs by gas-liquid chromatography; format: functional; design: scale not given: the % may be the effect or the level left; summary of the method: as §1
Leishmania amazonensis [12] = assay: Inhibition of sterol biosynthesis in Leishmania mexicana amazonensis promastigotes assessed as reduction in endogenous cholesta-5,7,24-trien-3beta-ol level at 3 uM after 96 hrs by gas-liquid chromatography; format: functional; design: scale not given: the % may be the effect or the level left; summary of the method: as §1
Leishmania amazonensis [13] = assay: Inhibition of sterol biosynthesis in Leishmania mexicana amazonensis promastigotes assessed as reduction in endogenous 5-dehydro episterol level at 3 uM after 96 hrs by gas-liquid chromatography; format: functional; design: scale not given: the % may be the effect or the level left; summary of the method: as §1

Compound	IC50 (L6)	IC50 [1]	IC50 (Trypanosoma cruzi)	MIC (Leishmania amazonensis [2])	IC50 (Plasmodium falciparum)	Activity (Leishmania amazonensis [3])	IC50 [4]	Activity (Leishmania amazonensis [5])	Activity (Leishmania amazonensis [6])	Activity (Leishmania amazonensis [7])	IC50 (Leishmania donovani)	Activity (Leishmania amazonensis [8])	Activity (Leishmania amazonensis [9])	Activity (Leishmania amazonensis [10])	IC50 (Squalene synthase)	Activity (Leishmania amazonensis [11])	Activity (Leishmania amazonensis [12])	Activity (Leishmania amazonensis [13])
OC[C@@H]1CC2CCN1C[C@@H]2C#Cc1ccc(OCc2ccccc2)cc1 (some centres not stated)	16.1 µM	> 1 µM	3.4 µM	10 µM (≈ 3.47 µg/mL)	0.6 µM	>99%	1.2 µM	15.9%	61.4%	22.7%	7.4 µM							
C(=C1/CN2CCC1CC2)/c1ccccc1	382 µM	> 1 µM	> 151 µM	> 10 µM	0.8 µM	10.6%	16 µM				> 151 µM	70.7%	12.2%	3.7%	Not Active	2.8%		
C(=C1/CN2CCC1CC2)/c1ccc(C2OCCO2)cc1	136 µM	> 1 µM	46 µM	> 10 µM	12.3 µM	25.4%	5.5 µM				82.1 µM	16.1%	14.2%	18.5%	Not Active			
c1ccc(CC2CN3CCC2CC3)cc1 (configuration not stated)	> 447 µM	> 1 µM	130 µM	> 10 µM	5.4 µM	14.9%	60.6 µM				> 149 µM	2.8%	51.3%	23.2%	Not Active	2.9%		
c1ccc2cc(CC3CN4CCC3CC4)ccc2c1 (configuration not stated)	98.2 µM	> 1 µM	25.4 µM	3 µM (≈ 0.754 µg/mL)	1.8 µM		2.5 µM	3.5%	26.4%	9.3%	> 119 µM				Not Active		11.2%	49.6%
